The source of these data is ChEMBL document CHEMBL1255198, “Expanding the diversity of allosteric bcr-abl inhibitors” (J Med Chem, 2010).

A short description of the first test: Cytotoxicity against mouse BA/F3 cells. The settings on record: BaF3. Format: cell-based. Summed up:
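Parental IL-3-dependent murine Ba/F3 cells grown at 37 °C, 5% CO₂ in RPMI 1640 with 10% FBS, 1% L-glutamine and 10% WEHI-conditioned medium as IL-3 source. Growth after 48 h read by CellTiter-Glo luminescence.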
Broadly, the EC50 is the concentration needed to bring the measured effect to its halfway point. For the molecule `FC(F)(F)Oc1ccc(CNc2cc(NCCN3CCOCC3)ncn2)cc1`, the half-maximal effective concentration (EC50) is greater than 10 µM.

As for `Cc1nc(C)c(Cn2ncc3c(Nc4ccc(OC(F)(F)F)cc4)ncnc32)s1`, the EC50 was greater than 10 µM.

Regarding `Cc1ccc(C(=O)Nc2cccc(C(F)(F)F)c2)cc1NC(=O)c1cc2c(Nc3ccc(OC(F)(F)F)cc3)ncnc2s1`, the EC50 turned out to be 8.9 µM.

As for `NC(=O)CCn1ccc2c(Nc3ccc(OC(F)(F)F)cc3)ncnc21`, the EC50 was greater than 10 µM.

For `FC(F)(F)c1ccc(Nc2cc(-c3ccncc3)ncn2)cn1`, the concentration giving a half-maximal response (EC50) was greater than 10 µM.

Take `CS(=O)(=O)c1cccc(-c2cc(Nc3ccc(OC(F)(F)F)cc3)ncn2)c1`: the concentration for a half-maximal effect (EC50) is greater than 10 µM.

`CC(C)(C)n1ncc2c(Nc3ccc(OC(F)(F)F)cc3)ncnc21`: the 50% effective concentration (EC50) amounted to 7.3 µM.

In turn, `OCCn1cc2c(Nc3ccc(OC(F)(F)F)cc3)ncnc2n1` gave an EC50 greater than 10 µM.

`FC(F)(F)Oc1ccc(Nc2cc(N3CCOCC3)ncn2)cc1` had an EC50 greater than 10 µM.

`CCCn1cc2c(Nc3ccc(OC(F)(F)F)cc3)ncnc2n1` came in with an EC50 greater than 10 µM.

`COc1ccc(Nc2cc(NCCN3CCOCC3)ncn2)cc1` yielded a concentration for a half-maximal effect (EC50) greater than 10 µM.

In turn, `NC(=O)c1ccc(Cn2ncc3c(Nc4ccc(OC(F)(F)F)cc4)ncnc32)cc1` had an EC50 greater than 10 µM.

Molecule `NC(=O)c1ccc(-c2cc(Nc3ccc(OC(F)(F)F)cc3)ncn2)cc1` showed a half-maximal effective concentration (EC50) greater than 10 µM.

Molecule `NS(=O)(=O)c1ccc(-c2cc(Nc3ccc(OC(F)(F)F)cc3)ncn2)cc1` registered a concentration giving a half-maximal response (EC50) greater than 10 µM.

Molecule `FC(F)(F)Oc1ccc(Nc2ncnc3nn(C4CCCCC4)cc23)cc1` returned an EC50 greater than 10 µM.

Molecule `NC(=O)c1cccc(-c2cc(Nc3ccc(OC(F)(F)F)cc3)ncn2)c1` came in with an EC50 greater than 10 µM.

Consider `FC(F)(F)Oc1ccc(Nc2cc(-c3cccc4[nH]ccc34)ncn2)cc1`, for which the EC50 came out at 3.79 µM.

`Cc1c(NCCN2CCOCC2)ncnc1Nc1ccc(OC(F)(F)F)cc1` yielded a concentration for a half-maximal effect (EC50) greater than 10 µM.

Molecule `FC(F)(F)Oc1ccc(Nc2cc(-c3ccnc4[nH]ccc34)ncn2)cc1` gave an EC50 of 6.85 µM.

Molecule `FC(F)(F)Oc1ccc(-c2cc(NCCN3CCOCC3)ncn2)cc1` registered a 50% effective concentration (EC50) greater than 10 µM.

Molecule `Cc1nn(C)c(C)c1-c1cc(Nc2ccc(OC(F)(F)F)cc2)ncn1` showed an EC50 greater than 10 µM.

`CNC(=O)c1cccc(-c2cc(Nc3ccc(OC(F)(F)F)cc3)ncn2)c1` came in with an EC50 greater than 10 µM.

As to `FC(F)(F)Oc1ccc(Nc2cncc(NCCN3CCOCC3)n2)cc1`, the concentration for a half-maximal effect (EC50) is greater than 10 µM.

Molecule `O=C(O)c1cc2c(Nc3ccc(OC(F)(F)F)cc3)ncnc2s1` gave a concentration for a half-maximal effect (EC50) greater than 10 µM.

For the molecule `Nc1cccc(-c2cc(Nc3ccc(OC(F)(F)F)cc3)ncn2)c1`, the EC50 is greater than 10 µM.

In turn, `CCn1ncc2c(Nc3ccc(OC(F)(F)F)cc3)ncnc21` registered an EC50 greater than 10 µM.

As to `FC(F)(F)Oc1ccc(Nc2nccc(NCCN3CCOCC3)n2)cc1`, the concentration for a half-maximal effect (EC50) is greater than 10 µM.

The molecule `Cc1nc(NCCN2CCOCC2)cc(Nc2ccc(OC(F)(F)F)cc2)n1` yielded a concentration giving a half-maximal response (EC50) of 1.11 µM.

Turning to `NC(=O)c1cccc(Nc2cc(Nc3ccc(OC(F)(F)F)cc3)ncn2)c1`, the concentration giving a half-maximal response (EC50) is greater than 10 µM.

In the case of `COC(=O)c1cc2c(Nc3ccc(OC(F)(F)F)cc3)ncnc2s1`, the half-maximal effective concentration (EC50) was greater than 10 µM.

As for `NC(=O)Cn1cc2c(Nc3ccc(OC(F)(F)F)cc3)ncnc2n1`, the EC50 was greater than 10 µM.

`FC(F)(F)Oc1cccc(Nc2cc(NCCN3CCOCC3)ncn2)c1` showed an EC50 greater than 10 µM.

`FC(F)(F)Oc1ccc(Nc2ncnc3c2cnn3CC2CCOC2)cc1` (stereo not drawn) gave a concentration for a half-maximal effect (EC50) greater than 10 µM.

`FC(F)(F)Oc1ccc(Nc2cc(-n3ccnc3)ncn2)cc1`: the EC50 was greater than 10 µM.

Turning to `O=C(NCCO)c1cccc(-c2cc(Nc3ccc(OC(F)(F)F)cc3)ncn2)c1`, the EC50 was greater than 10 µM.

In the case of `NS(=O)(=O)c1cccc(-c2cc(Nc3ccc(OC(F)(F)F)cc3)ncn2)c1`, the EC50 was greater than 10 µM.

The molecule `COc1ccc(Cn2ccc3c(Nc4ccc(OC(F)(F)F)cc4)ncnc32)cc1` displayed an EC50 greater than 10 µM.

In turn, `OCc1cc2c(Nc3ccc(OC(F)(F)F)cc3)ncnc2s1` had a concentration giving a half-maximal response (EC50) greater than 10 µM.

`CN1CCN(C(=O)c2cc3c(Nc4ccc(OC(F)(F)F)cc4)ncnc3s2)CC1`: the EC50 is 2.69 µM.

Consider `O=C(c1cc2c(Nc3ccc(OC(F)(F)F)cc3)ncnc2s1)N1CCNCC1`, for which the midpoint of the response, the EC50, lay at 4.07 µM.

As to `Cc1c(-c2cc(Nc3ccc(OC(F)(F)F)cc3)ncn2)cnn1-c1ccccc1`, the 50% effective concentration (EC50) was greater than 10 µM.

For the molecule `FC(F)(F)Oc1ccc(Nc2ncnc3c2ccn3CCN2CCOCC2)cc1`, the EC50 is greater than 10 µM.

In turn, `FC(F)(F)c1ccc(Nc2cc(-c3ccncc3)ncn2)cc1` registered an EC50 greater than 10 µM.

As to `O=C(c1cc2c(Nc3ccc(OC(F)(F)F)cc3)ncnc2s1)N1CCN(N2CCCC2)CC1`, the EC50 came out at 5.77 µM.

With `FC(F)(F)Oc1ccc(Oc2cc(NCCN3CCOCC3)ncn2)cc1`, the EC50 is greater than 10 µM.

For `O=C(c1cccc(-c2cc(Nc3ccc(OC(F)(F)F)cc3)ncn2)c1)N1CCOCC1`, the EC50 is greater than 10 µM.

The molecule `FC(F)(F)Oc1ccc(Nc2cc(-c3cn[nH]c3)ncn2)cc1` returned a concentration giving a half-maximal response (EC50) greater than 10 µM.

Molecule `OCCn1ncc2c(Nc3ccc(OC(F)(F)F)cc3)ncnc21` showed a 50% effective concentration (EC50) greater than 10 µM.

The molecule `FC(F)(F)Oc1ccc(Nc2cc(NCCCN3CCOCC3)ncn2)cc1` yielded a concentration for a half-maximal effect (EC50) greater than 10 µM.

Consider `Cn1cc(-c2cc(Nc3ccc(OC(F)(F)F)cc3)ncn2)cn1`, for which the EC50 was greater than 10 µM.

Take `CS(=O)(=O)Nc1ccc(-c2cc(Nc3ccc(OC(F)(F)F)cc3)ncn2)cc1`: the EC50 came to 2.21 µM.

With `O=C(NCCO)c1cc2c(Nc3ccc(OC(F)(F)F)cc3)ncnc2s1`, the concentration for a half-maximal effect (EC50) was greater than 10 µM.

Turning to `FC(F)(F)Oc1ccc(Nc2ncnc3nn(Cc4cccnc4)cc23)cc1`, the concentration giving a half-maximal response (EC50) was greater than 10 µM.

The molecule `NC(=O)Cn1ncc2c(Nc3ccc(OC(F)(F)F)cc3)ncnc21` came in with a concentration for a half-maximal effect (EC50) of 3.3 µM.

`FC(F)(F)Oc1ccc(Nc2ncnc3c2cnn3Cc2ccncc2)cc1` returned an EC50 greater than 10 µM.

Take `CC(C)Cn1cc(-c2cc(Nc3ccc(OC(F)(F)F)cc3)ncn2)cn1`: the 50% effective concentration (EC50) is greater than 10 µM.

In turn, `CN(c1ccc(OC(F)(F)F)cc1)c1cc(-c2ccncc2)ncn1` yielded an EC50 greater than 10 µM.

As to `FC(F)(F)Oc1ccc(Nc2ncnc3c2cnn3C2CCCCC2)cc1`, the EC50 was determined as 9.3 µM.

Molecule `Cc1nc(-c2cc(Nc3ccc(OC(F)(F)F)cc3)ncn2)cs1` yielded a concentration for a half-maximal effect (EC50) greater than 10 µM.

The molecule `FC(F)(F)Oc1ccc(Nc2cc(-c3cnn(Cc4cccnc4)c3)ncn2)cc1` came in with a 50% effective concentration (EC50) greater than 10 µM.

Take `NC(=O)c1ccccc1-c1cc(Nc2ccc(OC(F)(F)F)cc2)ncn1`: the EC50 is greater than 10 µM.

Regarding `FC(F)(F)Oc1ccc(Nc2cc(-c3ccncc3)ncn2)cc1`, the concentration for a half-maximal effect (EC50) was greater than 10 µM.

`O=C(NCCN1CCOCC1)c1cccc(-c2cc(Nc3ccc(OC(F)(F)F)cc3)ncn2)c1` came in with an EC50 greater than 10 µM.

`CN(c1ccc(OC(F)(F)F)cc1)c1cc(NCCN2CCOCC2)ncn1`: the EC50 is greater than 10 µM.

Turning to `FC(F)(F)Oc1ccc(Nc2ccnc(NCCN3CCOCC3)n2)cc1`, the EC50 was greater than 10 µM.

`FC(F)(F)Oc1ccc(Nc2cc(-c3ccc4[nH]ccc4c3)ncn2)cc1`: the EC50 is greater than 10 µM.

As for `FC(F)(F)Oc1ccc(Nc2ncnc3c2cnn3Cc2ccccc2)cc1`, the concentration giving a half-maximal response (EC50) is greater than 10 µM.

`CCNC(=O)c1cc2c(Nc3ccc(OC(F)(F)F)cc3)ncnc2s1` returned a concentration for a half-maximal effect (EC50) greater than 10 µM.

`FC(F)(F)c1ccc(Nc2cc(NCCN3CCOCC3)ncn2)cc1` displayed a concentration giving a half-maximal response (EC50) greater than 10 µM.

Consider `FC(F)(F)Oc1ccc(Nc2ncnc3c2cnn3Cc2cccnc2)cc1`, for which the 50% effective concentration (EC50) was greater than 10 µM.

`CCCn1ncc2c(Nc3ccc(OC(F)(F)F)cc3)ncnc21` returned an EC50 of 6.6 µM.

`FC(F)(F)Oc1ccc(Nc2ncnc3[nH]ccc23)cc1` yielded a half-maximal effective concentration (EC50) greater than 10 µM.

In turn, `COCCCNC(=O)CCn1ccc2c(Nc3ccc(OC(F)(F)F)cc3)ncnc21` yielded an EC50 greater than 10 µM.

On to `FC(F)(F)Oc1ccc(Nc2ccc(NCCN3CCOCC3)nn2)cc1`, for which the EC50 was greater than 10 µM.

On to `FC(F)(F)Oc1ccc(Nc2ncnc3[nH]ncc23)cc1`, for which the EC50 was greater than 10 µM.

As for `CCn1cc2c(Nc3ccc(OC(F)(F)F)cc3)ncnc2n1`, the half-maximal effective concentration (EC50) was greater than 10 µM.

For the molecule `NC(=O)c1cccc(Oc2cc(Nc3ccc(OC(F)(F)F)cc3)ncn2)c1`, the EC50 was greater than 10 µM.

Turning to `Cn1ccc2c(Nc3ccc(OC(F)(F)F)cc3)ncnc21`, the EC50 is greater than 10 µM.

For `Fc1ccc(Nc2cc(-c3ccncc3)ncn2)cc1`, the concentration for a half-maximal effect (EC50) is greater than 10 µM.

Turning to `FC(F)(F)Oc1ccc(Nc2cc(NCCN3CCOCC3)ncn2)cc1`, the 50% effective concentration (EC50) was greater than 10 µM.

`O=C(c1cc2c(Nc3ccc(OC(F)(F)F)cc3)ncnc2s1)N1CCC(O)CC1` came in with an EC50 greater than 10 µM.

In the case of `FC(F)(F)Oc1ccc(Nc2ncnc3nn(Cc4ccccc4)cc23)cc1`, the EC50 was greater than 10 µM.

`COc1ccc(Nc2cc(-c3ccncc3)ncn2)cc1` displayed a concentration for a half-maximal effect (EC50) greater than 10 µM.

Turning to `FC(F)(F)Oc1ccc(Nc2ncnc(NCCN3CCOCC3)n2)cc1`, the 50% effective concentration (EC50) was greater than 10 µM.

The next test can be described thus: Inhibition of Bcr-Abl E255K mutant in mouse BA/F3 cells assessed as cell growth inhibition. The note with it: BaF3.
As to `CC(C)(C)n1ncc2c(Nc3ccc(OC(F)(F)F)cc3)ncnc21`, the EC50 is 0.5 µM.

With `NS(=O)(=O)c1ccc(-c2cc(Nc3ccc(OC(F)(F)F)cc3)ncn2)cc1`, the EC50 was 0.31 µM.

With `NC(=O)c1cccc(-c2cc(Nc3ccc(OC(F)(F)F)cc3)ncn2)c1`, the half-maximal effective concentration (EC50) was determined as 0.6 µM.

As for `O=C(NCCO)c1cccc(-c2cc(Nc3ccc(OC(F)(F)F)cc3)ncn2)c1`, the EC50 was 0.58 µM.

Take `CN1CCN(C(=O)c2cc3c(Nc4ccc(OC(F)(F)F)cc4)ncnc3s2)CC1`: the EC50 worked out at 1.33 µM.

Take `FC(F)(F)Oc1ccc(Nc2ncnc3c2ccn3CCN2CCOCC2)cc1`: the EC50 stood at 1.22 µM.

With `FC(F)(F)Oc1ccc(Nc2cc(-c3cn[nH]c3)ncn2)cc1`, the EC50 was 0.52 µM.

`OCCn1ncc2c(Nc3ccc(OC(F)(F)F)cc3)ncnc21`: the EC50 came out at 1.61 µM.

As for `CS(=O)(=O)Nc1ccc(-c2cc(Nc3ccc(OC(F)(F)F)cc3)ncn2)cc1`, the concentration for a half-maximal effect (EC50) came out at 0.36 µM.
